Sequences and labels used below:
B1: tRNA (parent)
chain: GUUCCGUUGGCGUAAUGGUAACGCGUCUCCCUCCUAAGGAGAAGACUGCGGGUUCGAGUCCCGUACGGAACG

Variants at the floor of the assay were thinned out.

In the data set the parent is B1. The experiment in a line: yeast fitness relative to wild type (ratio to wild type); higher = fitter; tRNA-Arg(CCU), competitive growth, 37 C, YPD. In short, it runs like this:
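The tRNA-Arg(CCU) gene variants were made by chemical synthesis with a 3% per-site mutation rate at 69 sites and inserted at the native genomic locus of Saccharomyces cerevisiae. After pooling, the strains were competed in YPD at 37°C for 24 hours in six parallel replicates. Gene amplicons from the start population and each end population were read by 100-nucleotide paired-end sequencing, and Darwinian fitness relative to wild type was taken from genotype frequency changes. Genotypes needed ≥ 100 starting reads, and estimates < 0.5 were set to 0.5.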
On to GUUCCGUUGGCGUAAUGGUAAAGCGUCUCGCUCGUAAGGAGAAGACUGCGGGUUCGAGUCCCGUACGGAACG [C22A C30G C34G], for which the yeast fitness is ≤ 0.5.
GUUCCGUUGGCGUAAUGGUAACGCGUCUCCCUCCUAAGGCGAAGACUGCGAGUUCGAGUCCCGUACGGAACG [A40C G51A]: the yeast fitness turned out to be 0.84.
In the case of GUUCCGUUGGCGUCAUGGUAAAGCGUCUCCCUCCUAUGGAGAAGACUGCGGGUUCGAGUCCCGUACGGAACG [A14C C22A A37U], the yeast fitness is 0.646.
To GUUCCGUUGGCGUAACGGUAACGCGUCUCCCUCCUAAGGAGAAGACUGCGGGAUCGAGUCCCGUACGGAACG [U16C U53A] belongs 0.611; to GUUCCGUUGGCGUAAUGGUAACGCGUCCCCCUCCUAAGGAGAAGACUGCGGGUUCGAGUCCCGUACGGACCG [U28C A70C], 0.878; to GUACCCUUGGCGUAAUAGUAACGCGUCUCCCUCCUAUGGAGAAGACUGCGGGUUCGAAUCCCGUACGGAACG [U3A G6C G17A A37U G58A], ≤ 0.5.
To GUUCCGUUGGCGUAAUGGUAACGCGUCUCCCUCCUAGGGAGAAGACUGCGGGUUAGAGUCCCGUACAGAACG [A37G C55A G67A] belongs ≤ 0.5; to GUUCCGAUGGCGUAAUGGUAACGCGUUUUCCUCCUAAGGAGAAGACUGCGGGUUCGAGUCCCAUACGGAACG [U7A C27U C29U G63A], 0.598; to GUUCCGUUGGUGUAAUGGUAACGCGUCUCCCUCCUAAGGAGAUGACUGCGGGUUCGAGUCCCGUACGGAUCG [C11U A43U A70U], 0.764.
Consider GUUCCGUUGGCGUAACGGUAACGCGCCUCCCUCCUAAGGAGAAGACUGCGGGUUCGAGUCCCGUACGGAACG [U16C U26C], for which the yeast fitness is 0.884.
With GUUCCGUUGACGUAAUGGUAACGCGUCACCCUCCUAAGGAGAAGACUGCGGGUUCGAGACCCGUACGGAACG [G10A U28A U59A] the figure was ≤ 0.5; with GUUCCGUUGGCGUAAUGGUACCGCGUAUCCCUCCUAAGGAGAAGACUGGGGGUUCGAGUCCCGUACGGAACG [A21C C27A C49G], 0.54.
To GUUCCGUUGGCGUAAUGGUAACGCGUCUCCCUCCUAAGGAGAAGACUGCGGGUUCGUGUCCCCAACGGAUCG [A57U G63C U64A A70U] belongs 0.646.
Turning to GUUCCGUUGGCGUAAUGGUAACGCGUCUCUCUCCUCAGGAGAAGACUGCGGGUUCGAGUCCCGUCCGGAACG [C30U A36C A65C], the yeast fitness came out at 0.615.
To GUUCCGUUGGCGUAAUGGUAACGCGUCUCCCUGCUAAGGAGGAGACUGCGGAUUCGAGUCCUGUACGGAUCG [C33G A42G G52A C62U A70U] belongs ≤ 0.5; to GUUCCGUUGACGUAAUGGUAACGCGUCUCCCUCCUAAGGAACAGACUGCCGGUUCGAGUCCCGUACGGAGCG [G10A G41A A42C G50C A70G], 0.533.
Regarding GUUCCGUUGGCGUAUUGGUAACGCGUGUCCCUCCUAAGGAGAAGACUGCGGGUACGAGUCCCGUACGGAACG [A15U C27G U54A], the yeast fitness is ≤ 0.5.
As to GUUCCGUUGGCGUAAUGGUAACGCGUCUCCCUCCUAAGGAGAGGACCGCGGGUUCGAGUCCUGUACGGAACG [A43G U47C C62U], the yeast fitness was found to be 0.644.
Consider GUUCCGUUGGCGUGAUGGUAACGAGUCUCCUUCCUAAGGUGAAGACUGCGGGUUCGAGUCCCGUACGGAGCG [A14G C24A C31U A40U A70G], for which the yeast fitness came out at 0.571.
Regarding GUUCCGUUGGCGUAAUGGUAACGCGUCUCCCUCCUAAGGAGAGGACUGCGGGUUCGAGUCCCGUACGGACCG [A43G A70C], the yeast fitness was found to be 1.02.
Turning to GUUCCGUUGGCGUAAUGGUAACGCGUCUCCCUCCUACGGAGAAGACUGCGGGUUCGAGUCGCGUACGGAACG [A37C C61G], the yeast fitness was 0.584.
Turning to GUUCCGUUGGCGUAAUAGUAACGCGUCUCCUUCCUAAGGAGAAGACUGCGGGUUCGAGUCCCGUACGGACCG [G17A C31U A70C], the yeast fitness was found to be 0.658.
On to GUUCCGUUGGGAUAAUGGUAACGCGUCUCCGUCCUAAGGAGAAGACUGCGGGUUCGAGGCCCGUGCGGAACG [C11G G12A C31G U59G A65G], for which the yeast fitness was ≤ 0.5.
With GUUCCGUUGGCGUAAUGGUAACGCGUCUUCCUCCUAAGGAGAAGACUGCGGGUUCGAGUCCCGUACAGAACG [C29U G67A] the figure was 0.771; with GUUCCGUUGGCGUAAUGGUAACGCGUCUCCUUCUUAAGGAGAAGACUGCAGAUUCGGGUCCCGUACCGAACG [C31U C34U G50A G52A A57G G67C], ≤ 0.5.
In the case of GUUCCGUUGGCGUAAUGGUAACGCGUUUCCCUCCUAAGGAGAAGACUGCGGAAUCGAGUCCUGUACGGAACG [C27U G52A U53A C62U], the yeast fitness was ≤ 0.5.
With GUUCCGUUGGCGUAGUGGUAACGCGUCUCCCUCCUAAGGAGAAGACUGCGGGUUCGAGUCCGGUAGGGAACG [A15G C62G C66G], the yeast fitness was ≤ 0.5.
To GUUCCGUUGGCGUAAUGGUAACGCGUCUCCCUCCUAAGGAGAAGACUGUGGGUUAGAGUACCGUACGGAACG [C49U C55A C60A] belongs ≤ 0.5.
To GUUCUGUUGGAGUGAUGGUAACGCGUCUCCCUCCUAAGGAGGAGACUGUGGGUUCGAGUCCCGAACGGAACG [C5U C11A A14G A42G C49U U64A] belongs ≤ 0.5; to GUUCCGUUGGCGUAAUGGUCUCGCGUCUCCUUCCUAAGGAGAAGACUGCGGGUUCGAGUUCCGUUCGGAACG [A20C A21U C31U C60U A65U], ≤ 0.5; to GUUCCGUUGGCGUAAUGGCAACGUGUCUCCCUCCUAAGGAGAAGACUGCGGGUUCGAGUCCCGUACGGACCG [U19C C24U A70C], 0.755.
To GUUCCGUUGGCGUAAUGGUUACGGGUCUCCAUCCUAAGGAGAAGACUGCGGGUUCGACUCCCGUACGGAACG [A20U C24G C31A G58C] belongs 0.504; to GAUCCGUUGGCGUAAUGGUAACGCGUCUCACUCCUAAGGAGAAGACUGCGGGUUCGAGUCCCGUACGGAACG [U2A C30A], 0.819; to GUUCCGUUGGCGUAAUGGUAACGCGUCUCCCUCCUGAGGAGAAGACUGCGGGUUCGAGUCCCGUACGCAACG [A36G G68C], 0.779.
Turning to GUUCCGUUGGCGUAAUGGUAACGCGUCUCCCAGCUAAGGAGAAGACUGCGGGUUCGAGUCCCGUACGGAACG [U32A C33G], the yeast fitness stood at 0.706.
As to GUUCCGUUGGUGUAAUGGUAACGCGUGUCCCUCCUAAGGAGAUGACUGCGGGUUCGAGUCCCGUACGGAACG [C11U C27G A43U], the yeast fitness is 0.52.
Turning to GUUCCGUUAGCGUAAUGGUAACGGGUUUCCCUCCUAAGGAGAACACUGCGGGUUCGAGUCGCGUACGGAACG [G9A C24G C27U G44C C61G], the yeast fitness is ≤ 0.5.
To GUUCCGCUGGCGUAAUGGUAACGCGUCUCCCUCGUUUGGAGAAGACUGCGGGUUCGAGUCCCGUACGGAACG [U7C C34G A36U A37U] belongs ≤ 0.5.

Source of the values: the RNAGym collection of RNA variant scans (doi:10.1126/science.aae0568).
